Data from ChEMBL document CHEMBL2062476, “One pot efficient diversity oriented synthesis of polyfunctional styryl thiazolopyrimidines and their bio-evaluation as antimalarial and anti-HIV agents” (Eur J Med Chem, 2012).
In brackets after ≈: the same amount, converted by molar mass.

Columns and labels:
[1] = tested on: Human immunodeficiency virus; test: Inhibition of HIV reverse transcriptase activity at 100 ug/ml incubated at 37 degC for 1 hr by ELISA RT assay
How it was run: (§1)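 Colorimetric ELISA kit: template/primer with dNTPs (digoxigenin- and biotin-labelled dUTP) plus HIV-1 RT in lysis buffer, 60 µl total, 37 °C for 1 h; no-RT lysis buffer as negative control. Product captured on streptavidin plate 1 h at 37 °C, anti-DIG-POD (200 mU/mL) 1 h, ABTS substrate; OD 405 nm (reference 490 nm).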

[2] = Selectivity index, ratio of CC50 for african green monkey Vero C1008 cells to IC50 for chloroquine resistant Plasmodium falciparum K1; format: functional
How it was run: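 Vero C1008 cells grown in MEM with 15% FBS. Seeded at 1 × 10^5 cells/mL, left to adhere overnight, then exposed to serial compound dilutions for 72 h. Viability read by resazurin fluorescence after 4 h and CC50 derived. SI = CC50 / IC50 against K1, with IC50 from the 72 h SYBR green parasite assay.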

Plasmodium falciparum [3] = test: Antimalarial activity against chloroquine sensitive Plasmodium falciparum 3D7 infected in RBCs incubated for 72 hrs by SYBRgreen dye based fluorometric assay; format: functional, organism-based; details: 3D7, 72 h
How it was run: (§2)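 Parasites kept in RPMI-1640 (HEPES) with 0.5% AlbuMaxII, 0.2% glucose, 0.2% NaHCO3, 15 µM hypoxanthine, 37 °C, 5% CO2. Compounds in DMSO (10mg/mL stock), two-fold serial dilutions. Infected erythrocytes added at 4% haematocrit, 1% parasitaemia, incubated 72 h. Lysis buffer with SYBR green added for 4 h in the dark at room temp. Fluorescence read at ex 485/em 535 nm. IC50 taken from parasite DNA content relative to controls.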

[4] = Selectivity index, ratio of CC50 for african green monkey Vero C1008 cells to IC50 for chloroquine sensitive Plasmodium falciparum 3D7; format: functional
How it was run: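 SI = CC50 in Vero cells (resazurin, 72 h) divided by IC50 against P. falciparum 3D7. The IC50 came from a SYBR green assay: cultures in RPMI-1640 with 0.5% AlbuMaxII and 15 µM hypoxanthine, 4% haematocrit, 1% parasitaemia, two-fold dilutions, 72 h at 37 °C. Lysis with SYBR green for 4 h, read at ex 485/em 535 nm.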

[5] = Cytotoxicity against african green monkey Vero C1008 cells incubated for 72 hrs by resazurin dye based fluorometric assay; format: cell-based; details: chlorocebus sabaeus
How it was run: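 Vero (C1008) cells grown in MEM with 15% FBS, 37 °C, 5% CO2; trypsinized, seeded at 1 × 10^5 cells/mL and left to adhere overnight. Serial compound dilutions added for 72 h. Resazurin added, fluorescence read after 4 h; CC50 derived from viability.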

Plasmodium falciparum [6] = test: Antimalarial activity against chloroquine resistant Plasmodium falciparum K1 infected in RBCs incubated for 72 hrs by SYBRgreen dye based fluorometric assay; format: functional, organism-based; details: K1, 72 h; how it was run: as §2
[7] = tested on: Human immunodeficiency virus; test: Inhibition of HIV reverse transcriptase activity at 10 ug/ml incubated at 37 degC for 1 hr by ELISA RT assay; how it was run: as §1

| Compound | inhibition [1] [%] | Ratio CC50/IC50 [2] | IC50 (Plasmodium falciparum [3]) [µg/mL] | Ratio CC50/IC50 [4] | CC50 at 72 h [5] [µg/mL] | IC50 (Plasmodium falciparum [6]) [µg/mL] | inhibition [7] [%] |
| --- | --- | --- | --- | --- | --- | --- | --- |
| CC1=CSC2=NC(/C=C/c3ccc(Br)cc3)=C(C(=O)/C=C/c3ccc(Br)cc3)C(c3ccc(Cl)cc3)N12 (centres undefined) | 26.5 | 344.06 | 1.27 (≈ 1.95 µM) | 330.51 | 420 (≈ 643 µM) | 1.22 (≈ 1.87 µM) | 17.8 |
| Cc1ccnc2c1NC(=O)c1cccnc1N2C1CC1 |  |  |  |  |  |  | 97.9 |
| COc1ccc(C2C(C(=O)/C=C/c3ccc4c(c3)OCO4)=C(/C=C/c3ccc4c(c3)OCO4)N=C3SC=C(C)N32)cc1 (centres undefined) | 70.8 |  | 3.94 (≈ 6.81 µM) | 106 | 418 (≈ 722 µM) | 1.14 (≈ 1.97 µM) | 58.8 |
| CC1=CSC2=NC(/C=C/c3ccccc3Cl)=C(C(=O)/C=C/c3ccccc3Cl)C(c3ccccc3)N12 (centres undefined) | 73.4 | 572.25 | 0.56 (≈ 1.06 µM) | 367.88 | 206 (≈ 389 µM) | 0.36 (≈ 0.68 µM) | 38.9 |
| CC1=CSC2=NC(/C=C/c3cccc(Cl)c3)=C(C(=O)/C=C/c3cccc(Cl)c3)C(c3ccccc3)N12 (centres undefined) | 54.5 | 238.29 | 0.79 (≈ 1.49 µM) | 361.96 | 286 (≈ 540 µM) | 1.2 (≈ 2.27 µM) | 15.4 |
| COc1ccc(C2C(C(=O)/C=C/c3ccccc3)=C(/C=C/c3ccccc3)N=C3SC=C(C)N32)cc1 (centres undefined) | 48.6 | 248.11 | 2.11 (≈ 4.3 µM) | 99.95 | 211 (≈ 430 µM) | 0.85 (≈ 1.73 µM) | 39.4 |
| CC1=CSC2=NC(/C=C/c3cccc(Cl)c3)=C(C(=O)/C=C/c3cccc(Cl)c3)C(c3ccc(Cl)cc3)N12 (centres undefined) | 16.6 | >417.5 | 2.25 (≈ 3.99 µM) | 141.02 | 317 (≈ 563 µM) | < 0.76 | 13.2 |
| COc1ccc(C2C(C(=O)/C=C/c3ccc(F)cc3)=C(/C=C/c3ccc(F)cc3)N=C3SC=C(C)N32)cc1 (centres undefined) | 41.4 | 239.29 | 5.15 (≈ 9.78 µM) | 50.65 | 261 (≈ 495 µM) | 1.09 (≈ 2.07 µM) | 9.22 |
| COc1ccc(C2C(C(=O)/C=C/c3cccs3)=C(/C=C/c3cccs3)N=C3SC=C(C)N32)cc1 (centres undefined) | 54.4 | 115.83 | 5.17 (≈ 10.3 µM) | 45.48 | 235 (≈ 468 µM) | 2.03 (≈ 4.04 µM) | 47.7 |
| CC1=CSC2=NC(/C=C/c3ccccc3)=C(C(=O)/C=C/c3ccccc3)C(c3ccccc3)N12 (centres undefined) | 49.6 | 247.43 | 0.57 (≈ 1.24 µM) | 342.93 | 195 (≈ 424 µM) | 0.79 (≈ 1.72 µM) | 42.3 |
| COc1ccc(/C=C/C(=O)C2=C(/C=C/c3ccc(OC)cc3)N=C3SC=C(C)N3C2c2cc(OC)c(OC)c(OC)c2)cc1 (centres undefined) | 51.3 | 489.94 | 1.57 (≈ 2.57 µM) | 221.57 | 348 (≈ 570 µM) | 0.71 (≈ 1.16 µM) | 30.1 |
| CC1=CSC2=NC(/C=C/c3ccc(F)cc3)=C(C(=O)/C=C/c3ccc(F)cc3)C(c3ccccc3)N12 (centres undefined) | 59.2 | 192.53 | 2.68 (≈ 5.4 µM) | 114.22 | 306 (≈ 616 µM) | 1.59 (≈ 3.2 µM) | 30 |
| CC1=CSC2=NC(/C=C/c3ccccc3Cl)=C(C(=O)/C=C/c3ccccc3Cl)C(c3ccc(Cl)cc3)N12 (centres undefined) | 26.1 | 154.03 | 5.9 (≈ 10.5 µM) | 72.84 | 430 (≈ 762 µM) | 2.79 (≈ 4.95 µM) | 18 |
| COc1ccc(C2C(C(=O)/C=C/c3ccc(Cl)cc3)=C(/C=C/c3ccc(Cl)cc3)N=C3SC=C(C)N32)cc1 (centres undefined) | 50.9 | 182.89 | 5.3 (≈ 9.47 µM) | 51.42 | 273 (≈ 487 µM) | 1.49 (≈ 2.66 µM) | 31.2 |
| CC1=CSC2=NC(/C=C/c3ccccc3)=C(C(=O)/C=C/c3ccccc3)C(c3ccc(Cl)cc3)N12 (centres undefined) | 30.6 | 1183.89 | 0.5 (≈ 1.01 µM) | 639.3 | 320 (≈ 646 µM) | 0.27 (≈ 0.545 µM) | 23.6 |
| CC1=CSC2=NC(/C=C/c3ccc(OCc4ccccc4)cc3)=C(C(=O)/C=C/c3ccc(OCc4ccccc4)cc3)C(c3ccccc3)N12 (centres undefined) | 56.3 | >116.28 | 24.5 (≈ 36.4 µM) | >20.39 | > 500 | 4.3 (≈ 6.39 µM) | 47.7 |
| CC1=CSC2=NC(/C=C/c3ccc(OCc4ccccc4)cc3)=C(C(=O)/C=C/c3ccc(OCc4ccccc4)cc3)C(c3ccc(Cl)cc3)N12 (centres undefined) | 18.6 | >25.56 | 6.97 (≈ 9.85 µM) | >71.74 | > 500 | 19.6 (≈ 27.6 µM) | 17.6 |
| CC1=CSC2=NC(/C=C/c3ccc(Cl)cc3)=C(C(=O)/C=C/c3ccc(Cl)cc3)C(c3ccc(Cl)cc3)N12 (centres undefined) | 11.4 | 515.05 | 0.85 (≈ 1.51 µM) | 363.57 | 309 (≈ 548 µM) | 0.6 (≈ 1.06 µM) | 10.6 |
| COc1cc(/C=C/C(=O)C2=C(/C=C/c3cc(OC)c(OC)c(OC)c3)N=C3SC=C(C)N3C2c2ccccc2)cc(OC)c1OC (centres undefined) | 66.9 | >868.23 | 0.5 (≈ 0.78 µM) | 520.94 | 260 (≈ 407 µM) | < 0.3 | 5.69 |
| COc1ccc(/C=C/C(=O)C2=C(/C=C/c3ccc(OC)cc3)N=C3SC=C(C)N3C2c2ccccc2)cc1 (centres undefined) | 32.7 | >471.31 | 2.19 (≈ 4.21 µM) | 163.56 | 358 (≈ 688 µM) | < 0.76 | 40.6 |
| CC1=CSC2=NC(/C=C/c3ccc(Br)cc3)=C(C(=O)/C=C/c3ccc(Br)cc3)C(c3ccccc3)N12 (centres undefined) | 55.4 | 112.93 | 5.38 (≈ 8.7 µM) | 52.48 | 282 (≈ 457 µM) | 2.5 (≈ 4.04 µM) | 39.8 |
| CC1=CSC2=NC(/C=C/c3ccc4c(c3)OCO4)=C(C(=O)/C=C/c3ccc4c(c3)OCO4)C(c3ccccc3)N12 (centres undefined) |  | 455.71 | 5.07 (≈ 9.24 µM) | 97.97 | 497 (≈ 905 µM) | 1.09 (≈ 1.99 µM) |  |
| CC1=CSC2=NC(/C=C/c3ccc(Cl)cc3)=C(C(=O)/C=C/c3ccc(Cl)cc3)C(c3ccccc3)N12 (centres undefined) | 53.4 | 93.17 | 5.15 (≈ 9.73 µM) | 49.03 | 252 (≈ 477 µM) | 2.71 (≈ 5.12 µM) | 42.6 |
| COc1cc(/C=C\C2=C(C(=O)/C=C/c3cc(OC)c(OC)c(OC)c3)C(c3cc(OC)c(OC)c(OC)c3)N3C(C)=CSC3=N2)cc(OC)c1OC (centres undefined) | 55.9 | >219.3 | 6.82 (≈ 9.33 µM) | 24.44 | 167 (≈ 228 µM) | < 0.76 | 48.4 |
